# Results published in article PMC12804367 (ESMO Open, 2025).
# “And” between values parts separate entries of the source, which are not always exact repeats. Equal values may be shown once. “Also recorded” adds a separate entry of the source. Read-outs that look alike come from different tables or passages of the source. Marks after values point to notes of the source that are not given here.
# Tests used:
# [1] = tested on: patients with advanced or metastatic solid tumors; test: Safety, tolerability and DLTs; format: in vivo, human
# In short: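 3 + 3 escalation starting at 16 mg/day once daily or 24 mg/day intermittent (4 days on/3 days off) in 21-day cycles. AEs graded by CTCAE v5.0. DLTs were selected lab abnormalities or AEs at least possibly drug-related during cycle 1, assessed in patients with a DLT or ≥80% of planned doses taken.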
# Plasma pharmacokinetics = format: in vivo, human
# In short: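 Dose-escalation patients had blood drawn predose and 0.5, 1, 2, 3, 4, 6 and 24 h post-dose on cycle 1 day 1, and on cycle 1 day 8 for once-daily dosing only. Plasma parameters came from noncompartmental analysis in patients with evaluable plasma concentration data. Values are geometric means with geometric CV%, plus day 8/day 1 accumulation ratios of Cmax and AUC0-24.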
# [2] = tested on: advanced or metastatic solid tumors; test: Antitumor activity per RECIST v1.1; format: in vivo, human
# In short: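 Open-label, single-arm, 3 + 3 dose-escalation lead-in. Adults with advanced or metastatic solid tumors that had progressed on standard therapy and had ≥1 lesion per RECIST v1.1. Test compound given once daily (16 or 20 mg) or 4 days on/3 days off (24 or 28 mg) in 21-day cycles until progression or toxicity. Response, DCR and PFS were assessed in all dosed patients, with 95% CI.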
# [3] = tested on: patients with advanced solid tumors; settings: all patients; cited from earlier work
# [4] = Japanese phase I study; cited from earlier work
# advanced solid tumors = settings: cited from earlier work
# [5] = tested on: refractory gastrointestinal cancers / advanced solid tumors; settings: cited from earlier work
# kinases = settings: cited from earlier work
# [6] = dose escalation o.d. 20 mg (n = 6)
# [7] = dose escalation o.d. total (n = 9), any grade
# [8] = dose escalation o.d. total (n = 9), grade ≥3
# [9] = two intermittent dosing groups (n = 7)
# [10] = cycle 1 day 1, 16 mg o.d., individual values (N = 2)
# [11] = cycle 1 day 1, 20 mg o.d., N = 6, geometric mean (CV%)
# [12] = cycle 1 day 1, 24 mg intermittent, N = 4, geometric mean (CV%)
# [13] = cycle 1 day 1, 28 mg intermittent, N = 3, geometric mean (CV%)
# [14] = cycle 1 day 8, 16 mg o.d., N = 3, geometric mean (CV%)
# [15] = cycle 1 day 8, 20 mg o.d., N = 6, geometric mean (CV%)
# [16] = one patient, germline PTEN mutation, metaplastic breast cancer, 20 mg o.d.
smiles,measurement,setting,value
C[C@]1(O)C[C@@](N)(c2ccc(-c3nc4n(c3-c3ccccc3)COc3ccncc3-4)cc2)C1 [TAS-117],TRAE: Hyperglycemia,[1]; [6],1 (16.7) n (%)
same,TRAE: Nausea,[1]; [6],1 (16.7) n (%)
same,TRAE: Pruritus,[1]; [6],1 (16.7) n (%)
same,TRAE: Rash,[1]; [6],4 (66.7) n (%)
same,TRAE: Rash maculopapular,[1]; [6],1 (16.7) n (%)
same,Patients with any TRAE,[1]; [7],8 (88.9) n (%)
same,TRAE: Decreased appetite,[1]; [7],1 (11.1) n (%)
same,TRAE: Diarrhea,[1]; [7],2 (22.2) n (%)
same,TRAE: Fatigue,[1]; [7],2 (22.2) n (%)
same,TRAE: Hyperglycemia,[1]; [7],2 (22.2) n (%)
same,TRAE: Nausea,[1]; [7],1 (11.1) n (%)
same,TRAE: Pruritus,[1]; [7],1 (11.1) n (%)
same,TRAE: Rash,[1]; [7],6 (66.7) n (%)
same,TRAE: Rash maculopapular,[1]; [7],1 (11.1) n (%)
same,Patients with any TRAE,[1]; [8],5 (55.6) n (%)
same,TRAE: Fatigue,[1]; [8],1 (11.1) n (%)
same,TRAE: Rash,[1]; [8],2 (22.2) n (%)
same,TRAE: Rash maculopapular,[1]; [8],1 (11.1) n (%)
same,Patients who experienced a DLT,"[1]; dose-escalation part, assessable patients (n = 16), cycle 1",three
same,TEAEs leading to death,[1]; either dosing regimen,No TEAEs leading to death
same,Patients with dose interruption due to an AE,[1]; intermittent dosing groups,57.1%
same,Patients with dose reductions due to an AE,[1]; intermittent dosing groups,42.9%
same,Patients with treatment discontinued due to a TRAE,"[1]; intermittent dosing groups, grade 3 skin exfoliation at 28 mg",14.3%
same,Patients with treatment-related serious AEs,"[1]; o.d. dosing groups, all at 20 mg o.d.",three
same,Patients with AEs leading to dose interruptions,[1]; o.d. dosing regimen,66.7%
same,Patients with AEs leading to dose reductions,[1]; o.d. dosing regimen,0%
same,TRAE: Diarrhea,[1]; o.d. dosing regimen (n = 9),22.2%
same,TRAE: Fatigue,[1]; o.d. dosing regimen (n = 9),22.2%
same,TRAE: Hyperglycemia,[1]; o.d. dosing regimen (n = 9),22.2%
same,TRAE: Rash,[1]; o.d. dosing regimen (n = 9),66.7%
same,Grade ≥3 TRAE: stomatitis,[1]; [9],28.6%
same,Grade ≥3 TRAEs,[1]; [9],42.9%
same,TRAE: Decreased appetite,[1]; [9],28.6%
same,TRAE: Fatigue,[1]; [9],57.1%
same,TRAE: Hyperglycemia,[1]; [9],42.9%
same,TRAE: Pruritus,[1]; [9],57.1%
same,TRAE: Rash,[1]; [9],57.1%
same,TRAE: Stomatitis,[1]; [9],42.9%
same,"Total exposure per week, 16 mg o.d. compared with 24-mg intermittent dosing",Plasma pharmacokinetics; 16 mg o.d.,higher total exposure per week
same,AUC0-24,Plasma pharmacokinetics; [10],180.7 ng·h/mL and 244.3 ng·h/mL
same,AUC0-last,Plasma pharmacokinetics; [10],180.7 ng·h/mL and 244.3 ng·h/mL
same,Cmax,Plasma pharmacokinetics; [10],12.8 ng/mL and 14.5 ng/mL
same,Tmax,Plasma pharmacokinetics; [10],3.05 h and 20.88 h
same,AUC0-24,Plasma pharmacokinetics; [11],333 (34.7) ng·h/ml
same,AUC0-last,Plasma pharmacokinetics; [11],333 (34.7) ng·h/ml
same,Cmax,Plasma pharmacokinetics; [11],21.5 (29.2) ng/ml
same,Tmax,"Plasma pharmacokinetics; cycle 1 day 1, 20 mg o.d., N = 6, median (range)",2.06 (1.15-6.42) h
same,AUC0-24,Plasma pharmacokinetics; [12],412.8 (30.6) ng·h/ml
same,AUC0-last,Plasma pharmacokinetics; [12],290.5 (86) ng·h/ml
same,Cmax,Plasma pharmacokinetics; [12],23.2 (33.9) ng/ml
same,Tmax,"Plasma pharmacokinetics; cycle 1 day 1, 24 mg intermittent, N = 4, median (range)",2 (1.98-3.65) h
same,AUC0-last,Plasma pharmacokinetics; [13],426.3 (180.7) ng·h/ml
same,Cmax,Plasma pharmacokinetics; [13],48.1 (35.9) ng/ml
same,Tmax,"Plasma pharmacokinetics; cycle 1 day 1, 28 mg intermittent, N = 3, median (range)",2 (0.92-5.65) h
same,AUC0-24,"Plasma pharmacokinetics; cycle 1 day 1, 28 mg intermittent, individual values (n = 2)",754.4 ng·h/mL and 961.1 ng·h/mL
same,AUC0-last,Plasma pharmacokinetics; [14],231.7 (157.2) ng·h/ml
same,Cmax,Plasma pharmacokinetics; [14],33.3 (34.3) ng/ml
same,Tmax,"Plasma pharmacokinetics; cycle 1 day 8, 16 mg o.d., N = 3, median (range)",4.08 (2-5.5) h
same,AUC0-24,"Plasma pharmacokinetics; cycle 1 day 8, 16 mg o.d., individual value (n = 1)",811.3 ^b ng·h/ml
same,AUC0-24,Plasma pharmacokinetics; [15],924 (54.5) ng·h/ml
same,AUC0-last,Plasma pharmacokinetics; [15],924 (54.5) ng·h/ml
same,Cmax,Plasma pharmacokinetics; [15],60.1 (58.8) ng/ml
same,Tmax,"Plasma pharmacokinetics; cycle 1 day 8, 20 mg o.d., N = 6, median (range)",2.33 (1.02-5.58) h
same,Exposure versus dose,"Plasma pharmacokinetics; dose range 16-28 mg, cycle 1 day 1 and day 8",generally increased with increasing doses; also recorded: dose-dependent increases
same,Median PFS,"[2]; all cohorts, 95% CI 1.3-3.5 months",2.7 months
same,DCR,"[2]; all patients, 95% CI 18.4% to 67.1%",41.2%
same,Patients with stable disease as best response,"[2]; o.d. dosing, all at 20 mg",three
same,Best overall response,[2]; [16],stable disease
same,"Duration of stable disease / treatment, ongoing at data cut-off",[2]; [16],19.1 months
same,Duration of stable disease / treatment as of manuscript drafting,"[2]; one patient, germline PTEN mutation, metaplastic breast cancer, ongoing",> 3 years
same,"Objective response (RECIST v1.1, investigator assessment)","[2]; patients assessed, n = 15, dose escalation (all-comers)",None and no patients having a confirmed response
same,Tolerability of 24-mg o.d. dose level,[3],intolerable skin toxicities
same,Accumulation of Cmax and AUC0-24,[4],threefold to fourfold
same,Objective responses,"advanced solid tumors; PIK3CA-mutant endometrial cancer, 1 out of 16 patients",6.3%
same,Objective responses,"advanced solid tumors; ovarian clear cell carcinoma, 3 out of 20 patients",15%
same,Antitumor activity and safety,advanced solid tumors; patients with advanced solid tumors,preliminary antitumor activity and a manageable safety profile
same,Patients who achieved a partial response,[5]; PIK3CA-mutant ovarian cancer,1 patient
same,Antitumor activity and toxicity,[5]; patients with refractory gastrointestinal cancers,limited antitumor activity and manageable toxicity
same,Off-target inhibition of kinases,kinases,no observed off-target inhibition of kinases
